The test system of one data set is H9. Description: Cytotoxicity against human H9 cells. In kind it is cell-based. Summed up: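 Uninfected H9 T cells (log phase, RPMI 1640 + 10% FCS) were seeded at 4 × 10^5 cells/mL with compound diluted in medium and kept 4 days at 37 °C, 5% CO2. Cell density was counted by Coulter counter and IC50 was derived.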
The test system of data set [1] is Human immunodeficiency virus 1. Kind of data set: Antiviral activity against HIV1 3B infected in human H9 T cells after 4 days by ELISA. The class given is functional, organism-based. The conditions noted are these: for EC50: Human immunodeficiency virus 1, 3B, H9, 96 h. In outline: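 H9 T cells kept in RPMI 1640 with 10% fetal calf serum at 37 °C, 5% CO2, used in log phase. Infected with HIV-1 IIIB (MOI 0.1-0.01 IU/cell) for 1 h, washed, and seeded at 4 × 10^5 cells/mL with compound diluted in medium. After 4 days at 37 °C, p24 in medium was read by sandwich ELISA (cutoff 12.5 pg/mL) against a p24 standard curve. EC50 was derived.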
In general terms: In an ELISA, binding on a coated surface is turned into a signal by an enzyme label.

Data set [2] can be described thus: Therapeutic index, ratio of IC50 for human H9 cells to EC50 for HIV1 3B. The class given is cell-based. The conditions noted are these: H9 cells infected with HIV-1 3B, read-out: TI.

In brackets after ≈: the same amount, converted by molar mass. Activity calls are given as the source filed them.

As usually defined, the IC50 is the concentration that gives 50% inhibition. A high value points to weaker potency in that assay. In the data set with H9, `CC1=CC[C@@H]([C@@H](C)[C@H]2CC[C@@]3(C)[C@@H]4C[C@@H](O)[C@H]5C(C)(C)OC(=O)C=C[C@@]56C[C@@]46CC[C@]23C)OC1=O` [KADSULACTONE A] yielded a half-maximal inhibitory concentration (IC50) of 8.6 µg/mL (≈ 17.8 µM). Also, the outcome in data set [1] was inactive.
For `CC1=CC[C@@H]([C@@H](C)[C@H]2CC[C@@]3(C)C4=C(C=C5C=CC(=O)OC(C)(C)[C@@H]5[C@H](O)C4)CC[C@]23C)OC1=O` [LANCILACTONE A], in that order: 14.3 µg/mL (≈ 29.8 µM) and “inactive”.
`CC1=CC[C@@H]([C@@H](C)[C@H]2CC[C@@]3(C)C4=C(C=C5C=CC(=O)OC(C)(C)[C@@H]5C=C4)CC[C@]23C)OC1=O` [LANCILACTONE B] had an IC50 in the data set with H9 of 7.1 µg/mL (≈ 15.3 µM). The outcome in data set [1] was inactive.
What is called EC50 is the concentration at which the effect is half-maximal. Low values mean an effect from little substance, high ones a need for much substance. `CC1=CC[C@@H]([C@@H](C)[C@H]2CC[C@@]3(C)C4=C(C=C(CCC(=O)O)C(=C(C)C)C=C4)CC[C@]23C)OC1=O` [LANCILACTONE C]: the IC50 in the data set on H9 was greater than 100 µg/mL. In data set [2], the selectivity ratio was greater than 71.4. In data set [1], the EC50 worked out at 1.4 µg/mL (≈ 3.01 µM).
Consider `Cc1cn([C@H]2C[C@H](N=[N+]=[N-])[C@@H](CO)O2)c(=O)[nH]c1=O` [ZIDOVUDINE], for which it took 0.045 µg/mL (≈ 0.168 µM) to reach a half-maximal effect in data set [1] (EC50).

(Values after ChEMBL document CHEMBL1157991, “Novel anti-HIV lancilactone C and related triterpenes from Kadsura lancilimba” (J Nat Prod, 1999).)
